Among all 2,500 compounds or so, about 1,200 (48%) were called active. So high a share suggests a set chosen from earlier hits. This is one part of the list. A number with no mark means an inactive call.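 The calls were made as follows: active = mean activation above the low control average plus 3 SD, as set in the primary screen (cut at about 12% in these data); inactive = the rest.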
The molecules below were run against Troponin I, cardiac muscle (Homo sapiens) + Troponin T, cardiac muscle (Homo sapiens) + Troponin C, slow skeletal and cardiac muscles (Homo sapiens) (UniProt P19429+P45379+P63316) (assay: calcium sensitizers of cardiac thin filaments – biochemical, IANBD-TnC fluorescence, triplicate, confirmation (AID 504383;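 also: 0% = DMSO at 0.472 mM calcium and 100% = DMSO at 2.9 mM calcium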)). Conditions: IANBD-labeled cardiac RTF, Ca2+ sensitivity fluorescence; at 7.2 µM; active compounds read high; scaled from EC20 to saturating calcium; tested at EC20 calcium, 0.472 mM.
Procedure, shortened: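 material = labelled regulated thin filaments | probe or stimulus = Ca2+ 0.472 mM, EC20 level | dosing = single nominal compound dose of 7.2 µM | schedule = 15 min at 25 °C | signal = fluorescence intensity of labelled filaments | evaluation = fluorescence gain scaled between EC20 and EC100 calcium controls | benchmarks = low control EC20 calcium, high control EC100 calcium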
For `Cc1cc(C)n(-c2ccc(C(=O)O)cc2)n1`, the activation was 16.2% (active). `CNc1c2cccc(C)c2nc2c(C(=O)NCCN(C)C)cccc12` gave an activation of 0.42%. In the case of `Cc1ccc(-c2ccc(OC(=O)c3ccc(=O)[nH]c3)c(C)c2)cc1`, the activation is reported as 28.2% (active). Work on `O=C(CSc1ccc(Cl)cc1)Nc1nnc(-c2cccc([N+](=O)[O-])c2)s1` yielded an activation of -1.31%. `Cc1ccccc1C(=O)NC(=S)NC1CC1` gave an activation of 0.94%. `CCC(CC)C(=O)c1c[nH]c(C(=O)N2CCN(c3ccccc3F)CC2)c1` was tested, and the activation was 60.8% (active). With `c1ccc2c(c1)CCCN2Cc1nnc2n1CCCCC2` the activation was 92% (active). With `Cc1ccc(-c2nc(N)n(C(=O)c3cccnc3)n2)cc1` the activation was 148% (active). `OC(CNCC1CCCO1)Cn1c2ccc(Br)cc2c2cc(Br)ccc21` (centres undefined) was tested, and the activation was 34.1% (active). For `O=C(COc1ccccc1)NC(=S)Nc1cccc(NC(=O)c2ccccc2Cl)c1`, the activation was 7.06%. Molecule `O=C1c2ccccc2-c2c1cccc2C(=O)N1CCCCCC1` has an activation of 9.57%. `O=C(Nc1ccccc1OC(=O)c1ccccc1)c1ccccc1` was tested, and the activation was 235% (active). Work on `c1ccc(-c2cnn3c(-c4ccccc4)c(-c4ccccc4)nc3n2)cc1` yielded an activation of 3.13%. With `O=C(Nc1ccccc1F)C(=Cc1sc(N2CCOCC2)nc1-c1ccccc1)C(=O)Nc1ccccc1F` the activation was -0.07%. In the case of `Oc1ccc2ccc3cccc[n+]3c2c1`, the activation is reported as 68.4% (active). For `CC(C)Cn1c(N)c(C(=O)COC(=O)c2cc(F)cc(F)c2)c(=O)n(C)c1=O`, the activation was 225% (active). Molecule `CCn1cc(/C=C/C(=O)Nc2c(C)nn(Cc3ccccc3C)c2C)cn1` has an activation of 7.35%. With `Cc1ccc(NC(=O)Cn2ccnc2)cc1C` the activation was 6.24%. `O=C(NC1CCCCC1)c1cccc2c1C(=O)c1ccc(N3CCCC3)cc1S2(=O)=O` was tested, and the activation was 87.8% (active). For `CCCC(=O)NCCCc1nc2ccccc2n1C`, the activation was 124% (active). Molecule `O=S(=O)([N-]c1nc2ccccc2nc1-[n+]1ccc(-c2ccncc2)cc1)c1ccccc1` has an activation of 4.89%. `Fc1ccc(CNCc2ccc(Br)cc2)cc1` showed an activation of 10.4%. For `CC[n+]1c(/C=C/N(C)c2ccccc2)oc2ccc(F)cc21`, the activation was 14.5% (active). For `Fc1ccc(-c2nc3ccncc3[nH]2)cc1`, the activation was 13% (active). `CC1CN(c2ccc(NS(=O)(=O)c3ccccc3)cc2C(=O)O)CC(C)O1` (centres undefined) was tested, and the activation was 98.7% (active). `Cc1ccc(OCc2ccc(C(=O)O)o2)cc1C` was tested, and the activation was 4.06%. `O=C(Nc1ccc2c(c1)OCO2)c1ccc2c(c1)OCO2` was tested, and the activation was 16.1% (active). Molecule `CCOC(=O)c1c(NC(=O)c2ccno2)c2cc([N+](=O)[O-])ccc2n1C` has an activation of 4.78%. In the case of `CCN1/C(=C/C=C/c2oc3ccc(-c4ccccc4)cc3[n+]2CC)Oc2ccc(-c3ccccc3)cc21`, the activation is reported as 6.07%. In the case of `COc1ccc(N2C(=O)[C@@H]3[C@H](C2=O)[C@H]2c4ccccc4C=CN2[C@@H]3C(=O)Nc2ccccc2)cc1`, the activation is reported as 55.7% (active). `CCN(CC)c1ccc(/C=C2/SC(=O)N(C(C)C)C2=O)o1` was tested, and the activation was 15.2% (active). `COc1ccc(CC(=O)NNC(=O)c2ccncc2)cc1` showed an activation of 8.9%. Molecule `COC1C/C(=N\O)C2OC(c3ccccc3)OCC2O1` (centres undefined) has an activation of 6.29%. Molecule `COc1ccc(/C=c2\s/c(=C/C(=O)c3ccc(C)cc3)[nH]c2=O)c(OC)c1` has an activation of 10.7%. `Fc1ccc(C2=CC(c3ccco3)n3ncnc3N2)cc1` (centres undefined) was tested, and the activation was 18.9% (active). In the case of `O=C1C(=Cc2ccco2)CCCC1=Cc1ccco1`, the activation is reported as 93.5% (active). `CCOc1ccc(NC(=O)/C(C#N)=C/c2ccc(N3CCCC3)c(C)c2)cc1` gave an activation of 2.19%. With `O=C(Nc1ccc(N2CCN(C(=O)c3ccco3)CC2)cc1)c1ccc(F)cc1` the activation was 14.9% (active). `COc1cc(Cl)c(S(=O)(=O)NCc2ccccn2)cc1Cl` gave an activation of 7.75%. Work on `Cc1ccc(NC(=O)COC(=O)c2csc3c2CCC(C)C3)cc1S(=O)(=O)N1CCCCC1` (centres undefined) yielded an activation of 3.56%. `N#CC1(C#N)C(c2ccccc2)OC23CCCCC2C1(C#N)C(=N)O3` (centres undefined) gave an activation of -2.46%. In the case of `Nc1ccc2c3c(cccc13)-c1ccccc1-2`, the activation is reported as 10%. For `O=C1c2cccc3cccc(c23)C(=O)N1CC1CCN(S(=O)(=O)c2ccc(F)cc2)CC1`, the activation was 134% (active). For `COc1cc(/C=C2/SC(=S)N(CCC(=O)Nc3ccccc3)C2=O)cc(OC)c1OC`, the activation was 1.16%. `N=C1c2ccccc2CN1c1ccc(S(=O)(=O)N2CCCCC2)cc1` was tested, and the activation was 49.2% (active). Molecule `Cc1[nH]c(=O)c(C#N)c(C)c1Cl` has an activation of 9.65%. With `Cc1cc(C=C2C(=O)c3ccccc3C2=O)c(C)n1-c1ccc(Cl)cc1` the activation was 13.3% (active). `CCCCCn1nc(-c2ccccc2)c2nc3ccccc3nc21` was tested, and the activation was 54.7% (active). Molecule `CCOC(=O)C1CCCN(C(=O)c2cccc(S(=O)(=O)N3CC(C)OC(C)C3)c2)C1` (centres undefined) has an activation of -1.51%. With `CCN(CC)c1ccc(/C=N/OCC(=O)Nc2cccc(C)c2)cc1` the activation was 19.6% (active). Molecule `CCOC(=O)Cn1nc2sc3ccccc3n2c(=O)c1=O` has an activation of 8.56%. In the case of `CCOc1cc(C#N)ccc1OCC(=O)N1CCc2ccccc2C1`, the activation is reported as 12.3% (active). `CC(=O)n1c(C=Nc2ccc(Cl)cc2)c(O)c2ccccc21` gave an activation of 10.7%. For `COc1ccccc1/C=C/C=C1\Oc2c(ccc(O)c2CN2CCN(CCO)CC2)C1=O`, the activation was 41.9% (active). In the case of `CCOC(=O)Cn1c(=O)c(-c2cc(Br)ccc2N)nc2ccccc21`, the activation is reported as 16.6% (active). `CC(C)OC(=O)c1c2c(n3ccccc13)C(=O)c1ccccc1C2=O` showed an activation of 9.36%. For `N#CC(C#N)=C1C=C2C=C(N3CCOCC3)CCC2CC1` (centres undefined), the activation was -1.16%. In the case of `Cc1cc(NC(=O)CN2C(=O)[C@@H]3[C@H](C2=O)[C@@H]2C[C@H]3C(Br)C2Br)no1` (some centres undefined), the activation is reported as 40% (active). In the case of `Cc1cnc(C(=O)Nc2nnc(SCc3c(Cl)cccc3Cl)s2)cn1`, the activation is reported as 15% (active).

— PubChem BioAssay AID504383 (The Scripps Research Institute Molecular Screening Center, 2011)
